Reference: ChEMBL document CHEMBL1129428 (J Med Chem, 1996)

Experiments:
Mus musculus [1] = assay: Toxicity after intraperitoneal injection into mice by using toxicity screen test after 0.5 hr; type: organism-based; details: in vivo, ip
How it was run: (§1)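 Mice injected intraperitoneally at 30, 100 and 300 mg/kg and examined 0.5 and 4 h afterwards. Each entry is the minimum dose giving activity (MES protection, scPTZ protection, or rotorod failure for neurotoxicity) in half or more of the mice. Activity is called absent if nothing occurs at 300 mg/kg.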

Rattus norvegicus [2] = assay: Compound was tested for anticonvulsant activity after Oral Administration into Rats by using MES screen test after 1 hr, dose 50 mg/kg; number of rats out of four which were protected; type: functional
How it was run: (§2)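 Rats received the compound orally. […] Rats were tested in the MES screen at 0.25, 0.5, 1, 2 and 4 h. Each value is the number of rats protected out of 4. The test followed NINDS procedures.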

Rattus norvegicus [3] = assay: Compound was tested for anticonvulsant activity after Oral Administration into Rats by using MES screen test after 0.25h,dose 50 mg/kg; number of rats out of four which were protected; type: functional; how it was run: as §2
Rattus norvegicus [4] = assay: Compound was tested for anticonvulsant activity after Oral Administration into Rats by using MES screen test after 4h,dose 50 mg/kg; number of rats out of four which were protected; type: functional; how it was run: as §2
Mus musculus [5] = assay: Anticonvulsant activity after intraperitoneal injection into mice by using MES screen test after 0.5 hr; type: functional
Mus musculus [6] = assay: Anticonvulsant activity after intraperitoneal injection into mice measured in a maximal electroshock scree (MES) screen; type: functional
Mus musculus [7] = assay: Compound was tested for toxicity after intraperitoneal injection into mice by using toxicity screen test after 4 hr; type: organism-based; details: in vivo, ip; how it was run: as §1
Rattus norvegicus [8] = assay: Compound was tested for anticonvulsant activity after Oral Administration into Rats by using MES screen test after 0.5h,dose 50 mg/kg; number of rats out of four which were protected; type: functional; how it was run: as §2
Rattus norvegicus [9] = assay: Compound was tested for anticonvulsant activity after Oral Administration into Rats by using MES screen test after 2h,dose 50 mg/kg; number of rats out of four which were protected; type: functional; how it was run: as §2
Rattus norvegicus [10] = assay: Compound was tested for anticonvulsant activity after Oral Administration into Rats by using MES screen test after 4h,dose 30 mg/kg; number of rats out of four which were protected; type: functional; how it was run: as §2
Mus musculus [11] = assay: Anticonvulsant activity after intraperitoneal injection into mice by using scPTZ screen after 0.5 hr; type: functional
Rattus norvegicus [12] = assay: Compound was tested for anticonvulsant activity after Oral Administration into Rats by using MES screen test after 0.5h,dose 30 mg/kg; number of rats out of four which were protected; type: functional; how it was run: as §2
Rattus norvegicus [13] = assay: Compound was tested for anticonvulsant activity after Oral Administration into Rats by using MES screen test after 2h,dose 30 mg/kg; number of rats out of four which were protected; type: functional; how it was run: as §2
Rattus norvegicus [14] = assay: Compound was tested for anticonvulsant activity after Oral Administration into rat by using MES screen test after 1 hr; type: functional
How it was run: (§3)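 Rats dosed orally, typically at 50 mg/kg first, then mostly 12.5 mg/kg (some compounds at 30 mg/kg), and tested by maximal electroshock. Four rats per compound, scored at 0.25, 0.5, 1, 2 and 4 h as the number of rats protected out of 4.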

Rattus norvegicus [15] = assay: Compound was tested for anticonvulsant activity after Oral Administration into Rats by using MES screen test after 0.25h,dose 30 mg/kg; No activity was demonstarted; type: functional, organism-based; design: dose 30 mg/kg; how it was run: as §2
Rattus norvegicus [16] = assay: Compound was tested for anticonvulsant activity after Oral Administration into Rats by using MES screen test after 1h,dose 30 mg/kg; number of rats out of four which were protected; type: functional; how it was run: as §2
Mus musculus [17] = assay: Anticonvulsant activity after intraperitoneal injection into mice by using scPTZ screen test after 4 hr; type: functional
[18] = Partition coefficient (logP); type: physicochemical; details: octanol/water
How it was run: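 Partition between 1-octanol and buffer at pH 7.4, with solutions prepared in 1-octanol before buffer is added. Quantified by UV, using λmax and ε values measured in 1-octanol.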

Mus musculus [19] = assay: Anticonvulsant activity after intraperitoneal injection into mice by using MES screen test after 0.25 hr; type: functional
Mus musculus [20] = assay: Compound was tested for anticonvulsant activity after intraperitoneal injection into mice by using scPTZ screen test after 0.25 hr; type: functional; details: ip
How it was run: (§4)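 Quantitative intraperitoneal mouse testing in the MES, scPTZ or rotorod neurotoxicity screens at the peak time given for each compound (0.25–2 h). ED50 or TD50 reported in mg/kg with 95% CI and slope (SE).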

Rattus norvegicus [21] = assay: Compound was tested for anticonvulsant activity after Oral Administration into Rats by using MES screen test after 0.5h,dose 50 mg/kg; No activity was demonstarted; type: functional, organism-based; design: dose 50 mg/kg; how it was run: as §2
Rattus norvegicus [22] = assay: Compound was tested for anticonvulsant activity after Oral Administration into Rats by using MES screen test after 2h,dose 50 mg/kg; No activity was demonstarted; type: functional, organism-based; design: dose 50 mg/kg; how it was run: as §2
Rattus norvegicus [23] = assay: Compound was tested for anticonvulsant activity after Oral Administration into Rats by using MES screen test after 0.25h,dose 50 mg/kg; No activity was demonstarted; type: functional, organism-based; design: dose 50 mg/kg; how it was run: as §2
Rattus norvegicus [24] = assay: Compound was tested for anticonvulsant activity after Oral Administration into Rats by using MES screen test after 1h,dose 50 mg/kg; No activity was demonstarted; type: functional, organism-based; design: dose 50 mg/kg; how it was run: as §2
Rattus norvegicus [25] = assay: Compound was tested for anticonvulsant activity after Oral Administration into Rats by using MES screen test after 4h,dose 50 mg/kg; No activity was demonstarted; type: functional, organism-based; design: dose 50 mg/kg; how it was run: as §2
Rattus norvegicus [26] = assay: Compound was tested for anticonvulsant activity after Oral Administration into Rats by using MES screen test after 1h,dose 12.5 mg/kg; number of rats out of four which were protected; type: functional; how it was run: as §2
[27] = Protection index = TD50/ED50; type: ADME; details: read-out: PI
Mus musculus [28] = assay: Compound was tested for anticonvulsant activity after intraperitoneal injection into mice by using MES screen test after 4 hr; type: functional; details: ip; how it was run: as §1
[29] = Compound was tested for toxicity after intraperitoneal injection into mice by using neurotoxicity screen test after 4 hr; type: organism-based; details: mouse, in vivo, ip; how it was run: as §1
Rattus norvegicus [30] = assay: Compound was tested for anticonvulsant activity after Oral Administration into Rats by using MES screen test after 0.25h,dose 12.5 mg/kg; No activity was demonstarted; type: functional, organism-based; design: dose 12.5 mg/kg; how it was run: as §2
Rattus norvegicus [31] = assay: Compound was tested for anticonvulsant activity after Oral Administration into Rats by using MES screen test after 4h,dose 12.5 mg/kg; number of rats out of four which were protected; type: functional; how it was run: as §2
Rattus norvegicus [32] = assay: Anticonvulsant activity after oral administration into rats; type: functional; design: concentration or dose not given beside the values
Mus musculus [33] = assay: Compound was tested for anticonvulsant activity after intraperitoneal injection into mice by using scPTZ screen test after 1 hr; type: functional; details: ip; how it was run: as §4
[34] = Compound was tested for toxicity after oral administration in rat by using neurotoxicity screen test after 0.25-24 hr; type: organism-based; details: in vivo
How it was run: (§5)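 Rat neurotoxicity after oral dosing, observed at 0.25, 0.5, 1, 2, 4, 6, 8 and 24 h (8 h omitted for one compound).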

Rattus norvegicus [35] = assay: Compound was tested for anticonvulsant activity after Oral Administration into rat by using MES screen test after 4 hr; type: functional; how it was run: as §3
Rattus norvegicus [36] = assay: Compound was tested for anticonvulsant activity after Oral Administration into Rats by using MES screen test after 2h,dose 12.5 mg/kg; number of rats out of four which were protected; type: functional; how it was run: as §2
Rattus norvegicus [37] = assay: Compound was tested for anticonvulsant activity after Oral Administration into Rats by using MES screen test after 0.25h,dose 12.5 mg/kg; number of rats out of four which were protected; type: functional; how it was run: as §2
Rattus norvegicus [38] = assay: Compound was tested for anticonvulsant activity after Oral Administration into rat by using MES screen test after 0.5 hr; type: functional; how it was run: as §3
[39] = Protection index = TD50/ED50 (MES); type: ADME, organism-based; details: rat, in vivo; read-out: PI
[40] = Compound was tested for toxicity after oral administration in rat by using neurotoxicity screen test after 2 hr; type: organism-based; details: in vivo; how it was run: as §5

NC(=O)N/N=C/c1ccc(Oc2ccc(Br)cc2)cc1
Dose (Mus musculus [1]): 300 mg/kg
Activity (Rattus norvegicus [2]): 4
Activity (Rattus norvegicus [3]): 1
Activity (Rattus norvegicus [4]): 4
Dose (Mus musculus [5]): 30 mg/kg
Dose (Mus musculus [6]): 30 mg/kg
Dose (Mus musculus [7]): 30 mg/kg
Activity (Rattus norvegicus [8]): 4
Activity (Rattus norvegicus [9]): 4

C/C(=N/NC(N)=O)c1ccc(Sc2ccccc2)cc1
Activity (Rattus norvegicus [10]): 4
Dose (Mus musculus [11]): 300 mg/kg
Dose (Mus musculus [5]): 100 mg/kg
Activity (Rattus norvegicus [12]): 4
Dose (Mus musculus [6]): 100 mg/kg
Activity (Rattus norvegicus [13]): 4
ED50 (Rattus norvegicus [14]): 16.6 mg/kg
Activity (Rattus norvegicus [15]): No activity
Activity (Rattus norvegicus [16]): 4

NC(=O)N1c2ccccc2C=Cc2ccccc21 [CARBAMAZEPINE]
Dose (Mus musculus [1]): 100 mg/kg
Dose (Mus musculus [17]): 300 mg/kg
Dose (Mus musculus [11]): 100 mg/kg
Dose (Mus musculus [5]): 30 mg/kg
logP [18]: 2.2
Dose (Mus musculus [6]): 100 mg/kg
Dose (Mus musculus [7]): 300 mg/kg
ED50 (Mus musculus [19]): 9.85 mg/kg
ED50 (Mus musculus [20]): > 50 mg/kg

NC(=O)N/N=C\c1cccc(Oc2ccccc2)c1
logP [18]: 2.07
Dose (Mus musculus [6]): 300 mg/kg
Activity (Rattus norvegicus [21]): No activity
Activity (Rattus norvegicus [22]): No activity
Activity (Rattus norvegicus [23]): No activity
Activity (Rattus norvegicus [24]): No activity
Activity (Rattus norvegicus [25]): No activity

NC(=O)N/N=C/c1ccc(Oc2ccc(Oc3ccccc3)cc2)cc1
Activity (Rattus norvegicus [4]): 1
logP [18]: 1.92
Dose (Mus musculus [6]): 300 mg/kg
Activity (Rattus norvegicus [21]): No activity
Activity (Rattus norvegicus [23]): No activity
Activity (Rattus norvegicus [24]): No activity
Activity (Rattus norvegicus [9]): 1

CCC(C)c1ccc(Oc2ccc(/C=N\NC(N)=O)cc2)cc1 (configuration not stated)
Dose (Mus musculus [1]): 300 mg/kg
Activity (Rattus norvegicus [26]): 2
selectivity ratio [27]: 1.51
Dose (Mus musculus [17]): 100 mg/kg
ED50 (Mus musculus [28]): 13.4 mg/kg
TD50 at 4 h [29]: 131 mg/kg
Activity (Rattus norvegicus [30]): No activity
Activity (Rattus norvegicus [31]): 4
Dose (Mus musculus [5]): 100 mg/kg
Dose (Mus musculus [6]): 30 mg/kg
Activity (Rattus norvegicus [32]): 2
Dose (Mus musculus [7]): 100 mg/kg
ED50 (Mus musculus [33]): 86.9 mg/kg
TD50 [34]: > 322 mg/kg
ED50 (Rattus norvegicus [35]): 3.21 mg/kg
Activity (Rattus norvegicus [36]): 3

CC(=O)N/N=C/c1ccc(Oc2ccc(F)cc2)cc1
Dose (Mus musculus [1]): 100 mg/kg
Activity (Rattus norvegicus [26]): 2
Activity (Rattus norvegicus [37]): 1
Dose (Mus musculus [17]): 100 mg/kg
Dose (Mus musculus [11]): 100 mg/kg
Activity (Rattus norvegicus [31]): 1
Dose (Mus musculus [5]): 30 mg/kg
logP [18]: 1.96
Dose (Mus musculus [6]): 30 mg/kg
Activity (Rattus norvegicus [32]): 4
Dose (Mus musculus [7]): 100 mg/kg
ED50 (Rattus norvegicus [38]): 18.7 mg/kg
selectivity ratio [39]: > 6.7
TD50 at 2 h [40]: > 125 mg/kg
Activity (Rattus norvegicus [36]): 2
